Results gathered from unrelated publications.
Compare with care: the assays were run in different laboratories.
Target: Serine/threonine-protein kinase Sgk2 (SGK2, Homo sapiens, UniProt Q9HBY8)
Residues used in one study (Q9HBY8 1-367): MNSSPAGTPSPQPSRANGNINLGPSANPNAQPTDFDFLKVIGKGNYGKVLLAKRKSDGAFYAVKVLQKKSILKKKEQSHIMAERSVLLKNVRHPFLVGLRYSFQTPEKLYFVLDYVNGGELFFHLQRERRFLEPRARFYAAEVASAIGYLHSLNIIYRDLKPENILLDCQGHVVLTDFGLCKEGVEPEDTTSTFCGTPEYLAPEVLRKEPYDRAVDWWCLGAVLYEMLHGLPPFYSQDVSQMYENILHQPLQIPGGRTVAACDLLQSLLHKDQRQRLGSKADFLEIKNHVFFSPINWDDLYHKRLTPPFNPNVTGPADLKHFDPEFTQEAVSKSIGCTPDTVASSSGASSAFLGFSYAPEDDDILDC

Structure (SMILES)	observed	method	concentration	remaining binding [%]
C[C@@H](c1ccc(-n2cnc3c(N)ncnc32)cc1)N1CCc2nn(C)c(Cc3ccccc3)c2C1=O	binding	competition with immobilised ligand	0.1 µM	48
CCCOc1ccc([C@@H]2[C@@H](C(=O)O)[C@H](c3ccc4c(c3)OCO4)CN2CC(=O)Nc2c(CC)cccc2CC)cc1	cell-free assay	competition with immobilised ligand	1 µM	69
Cc1cnc(Nc2ccc(C(=O)N3CCC(N4CCCC4)CC3)cc2)nc1-c1cc2ccccc2s1	binding	competition with immobilised ligand	1 µM	29
CN(C)c1ncc(F)c(-c2cnn3ncccc23)n1	binding	–	1 µM	72
O=C(Nc1c[nH]nc1C(=O)NC1CCNCC1)c1cc(F)cc(F)c1	binding	competition with immobilised ligand	1 µM	93
CC1CCCN1c1nccc(-c2cnn3ncccc23)n1 (centres unmarked)	binding	–	1 µM	94
O=C(c1ccc(Nc2ncc(Cl)c(-c3ccc(Cl)s3)n2)cc1)N1CCC(N2CCCC2)CC1	binding	competition with immobilised ligand	1 µM	100
CC1=C(C#N)C(c2ccc3c(c2)c(NC(=O)c2ccccc2C)nn3C)C(C#N)=C(C)N1	cell-free assay	competition with immobilised ligand	1 µM	73
O=C(NCCCN1CCOCC1)c1ccc(Nc2nccc(-c3cc4ccccc4s3)n2)cc1	binding	competition with immobilised ligand	1 µM	55
CN(C)c1nccc(-c2cnn3ncccc23)n1	binding	–	1 µM	75
FC(F)(F)Oc1cccc(-c2cnc3ccc(-c4ccncc4)nn23)c1	binding	competition with immobilised ligand	5 µM	77
Cn1cc(Cl)c2c(Oc3c(F)cc(Nc4cc(Cl)nc(N)n4)cc3F)ccnc21	cell-free assay	competition with immobilised ligand	0.1 µM	86
COc1cnc(Nc2cccc(S(N)(=O)=O)c2)nc1N1CCN(c2ccccc2)CC1	binding	competition with immobilised ligand	1 µM	82
Cc1cc(C)c(-n2ccn3nc(-c4cccnc4)cc23)cc1NC(=O)c1cc(C#N)cc(S(F)(F)(F)(F)F)c1	cell-free assay	competition with immobilised ligand	0.1 µM	100
CN(c1nccc(-c2cnn3ncccc23)n1)C1CC1	binding	–	1 µM	86
COc1ncc2cc3ccccc3nc2c1C#N	cell-free assay	competition with immobilised ligand	5 µM	98
Cc1nc(N2CC[C@@H](O)C2)ncc1-c1cc(C(F)(F)F)cc2[nH]ncc12	binding	competition with immobilised ligand	1 µM	88
C[C@H]1CCN(c2nccc(-c3cnn4ncccc34)n2)C1	binding	–	1 µM	65
O=C(NCc1ncc(C(F)(F)F)cc1Cl)c1ccc2c(c1)C1(CCS(=O)(=O)CC1)[C@H](C1CC1)N2S(=O)(=O)c1ccc(F)cc1	cell-free assay	competition with immobilised ligand	1 µM	83
N[C@@H]1CCN(c2nccc(-c3cnn4ncccc34)n2)C1	binding	–	1 µM	100
